# Compound activity from PubChem BioAssay.
# NR2E3 ag-1: activates human NR2E3 receptor; Q9Y5X4; CHO-S Gal4-NCOR/VP16-NR2E3 two-hybrid, luciferase; inhibition of corepressor binding, % at 3.98 µM; actives 0.35% (n = 360,000); AID 602229;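 active = inhibition above the mean of all tested compounds plus 3 SD, cut at about 70% in these data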;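 also: 0% = DMSO with NR2E3 transfected cells and 100% = cells lacking NR2E3 construct; higher means lower luciferase signal from less NR2E3 corepressor binding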
# PP5 inh: inhibitors of human protein phosphatase 5 (PP5). actives 0.18% (n = 320,000). AID 1987. purified PP5c, OMFP substrate fluorescence. inhibition, % at 6.7 µM;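 active = inhibition above the campaign's mean inhibition across all tested compounds plus 3 SD, cut at about 9.5% in these data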;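 also: 0% = DMSO only and 100% = 100 µM cantharidin control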
# PP1 inh: blocks human PP1-alpha phosphatase, a PP5 counter-screen | P62136 | AID 2235 | actives 0.9% (n = 320,000) | inhibition, % at 6.7 µM | purified PP1alpha, OMFP fluorescence;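 active = inhibition above the mean inhibition of all tested compounds plus 3 SD, computed separately for each screening campaign, cut at about 15% in these data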
# Target sequence (P62136 whole entry, looked up): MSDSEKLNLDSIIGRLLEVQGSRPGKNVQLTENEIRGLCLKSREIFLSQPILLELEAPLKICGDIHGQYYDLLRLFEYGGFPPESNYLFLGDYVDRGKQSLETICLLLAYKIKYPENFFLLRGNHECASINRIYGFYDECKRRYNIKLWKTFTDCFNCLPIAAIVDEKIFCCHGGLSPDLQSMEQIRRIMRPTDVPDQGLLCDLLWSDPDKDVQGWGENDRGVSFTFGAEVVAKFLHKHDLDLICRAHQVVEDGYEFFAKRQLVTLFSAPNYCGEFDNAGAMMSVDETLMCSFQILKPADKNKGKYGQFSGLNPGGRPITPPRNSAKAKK
# NR2E3 ag-2: NR2E3 (human) agonism | actives 0.12% (n = 320,000) | GST-NR2E3/biotin-RetCOR TR-FRET, 1536-well | Q9Y5X4 | inhibition of corepressor binding, % at 4.78 µM;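 active = percent inhibition above the cutoff of mean plus 3 SD of all tested compounds, set per screening campaign, cut at about 20% in these data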;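 also: 0% = DMSO wells and 100% = biotin wells as full block of FRET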
#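 Assay system: NR2E3–RetCOR corepressor complex. Quantity: 1.35 nM GST-NR2E3. Buffer or medium: pH 7.5 Tris-based buffer. Reagent: biotinylated RetCOR corepressor at 7 nM final. Schedule: 5 h at 4 °C. Detection: TR-FRET, emission read at 617 and 671 nm. Replicates: one well per compound, singlicate testing.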
# PP1 confirm: human PP1 phosphatase inhibition, confirmation; shares compounds with PP1 inh; AID 2358; purified PP1alpha, OMFP substrate fluorescence; inhibition, % at 6.7 µM; actives 52% (n = 1,900);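 active = mean PP1 inhibition above a set limit taken from the earlier primary screen, cut at about 15% in these data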
# PP5 counter: PP5 phosphatase inhibition, counter-screen for PP1 inhibitors; shares compounds with PP1 inh; purified PP5c, OMFP fluorescence; inhibition, % at 6.7 µM; actives 4% (n = 1,900); AID 2360;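 active = mean PP5 inhibition over triplicate wells above about 9.5% taken from the earlier PP1 screen, limit read from the data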
# Numbers without * were called inactive; nt = not tested or not shown. Only some compounds are listed: those with a hit (about 1.3% of all), similar ones and a draw of the others.
SMILES,NR2E3 ag-1,PP5 inh,PP1 inh,NR2E3 ag-2,PP1 confirm,PP5 counter
COc1ccc(Cl)cc1NC(=O)CN(C)C(=O)c1cn2ccccc2n1,-20.6,1.4,-8.3,4.1,nt,nt
O=C(N/N=C/c1ccc(F)cc1)c1cc(-c2ccco2)nc2ccccc12,-74.8,0.2,19.1*,0.0,13.2,1.6
CC1(C)CC(=O)C2=C(C1)Oc1ncn(Cc3ccco3)c(=N)c1C2c1ccccc1 (centres undefined),-11.8,4.5,-0.2,3.4,nt,nt
O=C(N/N=C/c1ccsc1)c1c[nH]c2ccccc12,-49.5,0.3,38.1*,-0.2,-2.0,-0.4
C#CCOCCOCCOCCNc1nc(N2CCN(C(=O)CCCCCCCCCCNC(=O)[C@H]([C@@H](C)CC)n3cc(CCCCCN)nn3)CC2)nc(N2CCN(C(=O)CCCCCCCCCCNC(=O)[C@@H]([C@H](C)O)n3cc(C)nn3)CC2)n1,8.0,3.7,53.9*,-0.1,40.8*,0.0
CCc1noc(C)c1C(=O)OCC(=O)N(CCOC)c1c(N)n(Cc2ccccc2)c(=O)[nH]c1=O,-3.6,-4.0,22.0*,-0.8,-5.7,-4.9
CCCCCCNC(=O)N1C/C=C\C(c2ccc(OC)cc2)N(Cc2ccc(F)cc2)C(=O)C1 (centres undefined),30.6,5.9,2.9,-2.4,nt,nt
COc1ccc(-c2cc(-c3ccccc3)nc(SC(C)C(=O)O)c2C#N)cc1 (centres undefined),-16.3,1.2,7.1,11.1,nt,nt
COc1cc(/C=N/NC(=O)c2ccncc2)ccc1OCC(=O)Nc1ccccc1,-2.5,-0.4,0.6,6.2,nt,nt
CCOC(=O)[C@]12CCC=C1N(Cc1cccc3ccccc13)C(=O)[C@H](CC(=O)N1CCCC1)C2,-7.6,nt,nt,nt,nt,nt
O=C(Nc1cc(Cl)ccc1N1CCOCC1)c1ccco1,5.2,nt,nt,nt,nt,nt
Cc1ccccc1Nc1nc(NCc2ccco2)c2ccccc2n1,-43.9,3.7,24.6*,0.9,-2.3,-0.1
O=C(Nc1ccc2oc(-c3cccnc3)nc2c1)c1ccc2c(c1)OCCO2,-1.7,4.3,30.1*,-233.3,14.4,-5.1
C#CCOCCOCCOCCNc1nc(N2CCN(C(=O)CCCCCCCCCCNC(=O)[C@H](CCCCN)n3cc(C)nn3)CC2)nc(N2CCN(C(=O)CCCCCCCCCCNC(=O)[C@@H]([C@H](C)CC)n3cc(CCCCCN)nn3)CC2)n1,15.2,4.6,60.5*,-0.3,28.5*,-0.9
Cc1cc2oc(C(=O)Nc3ccc(S(=O)(=O)Nc4nccs4)cc3)cc(=O)c2cc1Cl,8.5,-1.3,38.9*,2.7,31.1*,-3.0
O=C(Cn1cc[n+](CC(=O)c2ccc(Cl)cc2Cl)c1)c1ccc(Cl)cc1Cl,0.3,-2.5,17.6*,-3.4,-11.3,-2.1
CN(C)c1ccc(-c2sc(Nc3ccccc3)n[n+]2-c2ccc(F)cc2)cc1,-35.1,2.2,-2.6,1.5,nt,nt
CCC(C)Sc1cc(-c2nc3ccc(C)cn3c2NCc2ccccc2)ccc1OC (centres undefined),10.2,5.3,17.8*,3.9,5.0,2.5
CCOC(=O)c1ccc(S(=O)(=O)N2CCN(C/C=C/c3ccccc3)CC2)cc1,-3.5,nt,nt,nt,nt,nt
Cc1nc(NC(=O)c2ccc(Br)o2)ccc1Br,-20.4,nt,nt,nt,nt,nt
COc1ccc(-c2coc3c(C(=O)Nc4cccnc4)cccc23)c(C)c1,-118.6,nt,nt,nt,nt,nt
CC1=C(C(=O)N(C)C)CC(CC(=O)NCc2cccc3ccccc23)C(=O)N1CCCN1CCCC1=O (centres undefined),-1.2,nt,nt,nt,nt,nt
CC(=O)c1cccc(NC(=O)C2Cc3c(-c4ccc5c(c4)OCO5)ccnc3O2)c1 (centres undefined),44.9,nt,nt,nt,nt,nt
O=C(O)c1cc(-c2ccccc2)n(-c2ccc(F)cc2)n1,-17.0,1.7,28.9*,0.8,17.5*,-2.8
COc1cc(/C=C2/SC(=Nc3ccc(O)cc3)NC2=O)ccc1O,-54.0,0.8,22.7*,-2.0,24.2*,-0.8
SMILES,NR2E3 ag-1,PP5 inh,PP1 inh,NR2E3 ag-2,PP1 confirm,PP5 counter
CC(=O)C[C@H](O)CC(=O)[C@@H]1OC(=O)CCCCC/C=C/Cc2ccccc21,-40.3,nt,nt,nt,nt,nt
CCC(=O)/C=C1/Sc2ccccc2N1CC,13.2,0.1,-2.4,-1.0,nt,nt
COc1ccc(-c2cc(-c3ccc(Cl)cc3)c(C#N)c(SCC(=O)O)n2)cc1,39.7,1.7,48.3*,5.0,27.5*,0.1
NCc1cc2c3c(c1)CCCN3CCC2,-18.0,-0.6,-1.7,4.2,nt,nt
NC(=O)c1nn(-c2ccccc2)nc1NC(=O)CN1CCCCC1,6.5,4.3,47.4*,8.3,-5.0,-6.2
Oc1c(C(Nc2cccc(C(F)(F)F)c2)c2ccncc2)ccc2cccnc12 (centres undefined),-23.9,4.0,18.2*,0.6,13.6,-3.2
COC(=O)c1sc(N)c(C(=O)OC)c1COC(=O)C1CC(=O)N(Cc2ccco2)C1 (centres undefined),-1.6,2.0,17.9*,0.5,-2.8,-2.2
Cc1ccc(C(NC(=O)C(C)C)c2cc([N+](=O)[O-])c3cccnc3c2O)cc1 (centres undefined),16.2,5.2,26.3*,3.5,20.2*,-1.1
C(=NNc1ccc2ccccc2n1)c1ccccn1,-79.9,nt,nt,nt,nt,nt
CCNC(=S)N/N=C/c1cccs1,-21.1,-1.6,37.5*,-2.8,-3.1,-4.7
O=CNc1cc(-c2cccc(O)c2)cn2c(-c3ccc(F)cc3)cnc12,-9.4,nt,nt,nt,nt,nt
C#CCOCCOCCOCCNc1nc(N2CCN(C(=O)[C@H](Cc3cc4ccccc4[nH]3)n3cc(C(N)CC(C)C)nn3)CC2)nc(N2CCN(C(=O)[C@H](CCC(=O)O)n3cc(C(N)[C@H](C)CC)nn3)CC2)n1 (some centres undefined),-3.9,0.3,0.3,-0.4,nt,nt
Cc1ccc(C(=O)N/C(=C/c2ccc(-c3cc(C(F)(F)F)ccc3Cl)o2)C(=O)NCc2cccnc2)cc1,8.8,2.7,21.7*,-3.6,12.6,3.4
CCc1nnc(NC(=O)c2ccc(S(=O)(=O)N(C)Cc3ccccc3)cc2)o1,20.1,2.5,36.8*,0.8,34.1*,3.7
Cc1ccc(C)c(NC(=O)Cn2nc(-c3ccccc3)nc2-c2ccccc2)c1,-9.0,0.7,20.0*,0.1,24.3*,-6.3
COc1ccccc1CN1CC(C(=O)N(C)Cc2[nH]c3ccccc3c2C)CCC1=O (centres undefined),-6.2,0.8,-2.5,0.1,nt,nt
COC(=O)c1ccc(CNC(=O)c2ccc(COc3ccccc3)cc2)cc1,-22.8,0.3,26.1*,-1.7,23.8*,-2.5
O=C(O)c1cc(-c2cccs2)nn1-c1ccccc1,11.3,-1.5,27.7*,3.7,24.1*,-4.8
c1ccc(-c2cc(-c3nnc4n3N=C(c3ccc5ccccc5c3)CS4)[nH]n2)cc1,-13.2,4.5,30.5*,-2.4,22.5*,-2.3
CN(C)N=Nc1ccc(-c2cn(Cc3ccccc3)cn2)cc1,-181.5,0.3,2.2,4.5,nt,nt
CC1CCN(Cc2c(C(=O)N/N=C/c3ccc(C(F)(F)F)cc3)nnn2-c2nonc2N)CC1,-10.9,2.4,-0.1,-0.7,nt,nt
Cc1cccc(OCCn2c(NC(=O)c3ccco3)nc3ccccc32)c1,-5.6,3.0,19.5*,1.0,2.5,7.3
